The values that follow come from ChEMBL document CHEMBL2311334, “Synthesis and evaluation of 8-oxoadenine derivatives as potent Toll-like receptor 7 agonists with high water solubility” (Bioorg Med Chem Lett, 2013).

≈ marks a conversion by molar mass, not a printed value.

Series [1] concerns the target T1, Toll-like receptor 7 (Homo sapiens, UniProt Q9NYK1).
T1 sequence (Q9NYK1 whole entry): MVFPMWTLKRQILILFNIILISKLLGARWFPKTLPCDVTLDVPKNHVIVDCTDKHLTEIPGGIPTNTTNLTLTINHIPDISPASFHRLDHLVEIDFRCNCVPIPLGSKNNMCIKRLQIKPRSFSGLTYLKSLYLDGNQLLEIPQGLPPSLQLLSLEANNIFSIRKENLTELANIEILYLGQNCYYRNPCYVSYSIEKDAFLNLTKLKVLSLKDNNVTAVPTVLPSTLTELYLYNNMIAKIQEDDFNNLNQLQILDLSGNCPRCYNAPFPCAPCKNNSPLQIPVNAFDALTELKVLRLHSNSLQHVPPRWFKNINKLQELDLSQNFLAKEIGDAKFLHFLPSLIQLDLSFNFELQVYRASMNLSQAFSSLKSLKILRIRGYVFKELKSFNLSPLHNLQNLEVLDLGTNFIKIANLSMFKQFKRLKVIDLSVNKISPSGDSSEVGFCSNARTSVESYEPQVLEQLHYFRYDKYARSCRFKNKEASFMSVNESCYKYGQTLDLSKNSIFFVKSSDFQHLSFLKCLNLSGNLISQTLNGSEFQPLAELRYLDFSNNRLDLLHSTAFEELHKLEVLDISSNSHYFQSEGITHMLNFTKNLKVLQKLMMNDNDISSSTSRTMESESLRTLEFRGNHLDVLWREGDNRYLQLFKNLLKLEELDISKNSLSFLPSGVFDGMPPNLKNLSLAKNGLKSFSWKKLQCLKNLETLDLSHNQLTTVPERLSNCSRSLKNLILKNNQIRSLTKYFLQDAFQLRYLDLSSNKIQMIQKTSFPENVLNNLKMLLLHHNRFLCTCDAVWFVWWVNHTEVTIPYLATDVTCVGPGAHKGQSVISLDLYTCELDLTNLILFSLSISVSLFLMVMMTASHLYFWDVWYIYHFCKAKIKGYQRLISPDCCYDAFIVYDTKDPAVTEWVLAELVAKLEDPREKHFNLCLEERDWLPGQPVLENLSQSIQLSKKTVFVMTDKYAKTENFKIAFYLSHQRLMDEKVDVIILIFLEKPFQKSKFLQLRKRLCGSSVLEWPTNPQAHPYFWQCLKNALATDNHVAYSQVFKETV
Kind of series: Agonist activity at human TLR7 expressed in HEK293 cells by NFkappaB SEAP reporter gene assay. In kind it is cell-based. The procedure, abridged:
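HEK293 cells stably transfected with human TLR7 plus an NF-κB-driven SEAP reporter. EC50 taken from reporter read-out, given as the mean of two independent experiments.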

A short description of series [2]: Aqueous solubility in pH 7.4 buffer. Type of series: physicochemical. The method in brief: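 Solubility measured in pH 7.4 buffer.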
Series [3] in a line: Antitumor activity against mouse HM1 cells xenografted in B6C3F1 mouse assessed as inhibition of lung metastasis at 1 mg/kg, iv administered biweekly starting on day 1 post tumor xenografting measured on day 35 post tumor xenografting. The following applies: in the assay text read “starting on day 11 post” for “starting on day 1 post”. In kind it is functional. The procedure, abridged:
(§1)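 HM-1 ovarian cancer cells injected subcutaneously into B6C3F1 mice on day 0. Primary tumor surgically removed under isoflurane on day 10. Compound given intravenously twice weekly from day 11. Lung metastases counted on day 35 and expressed as % inhibition. Six mice per group, mean ± SD. Significance versus vehicle by Wilcoxon test.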

In series [4] the target is T2, Toll-like receptor 7 (Mus musculus, UniProt P58681).
T2 sequence (P58681 whole entry): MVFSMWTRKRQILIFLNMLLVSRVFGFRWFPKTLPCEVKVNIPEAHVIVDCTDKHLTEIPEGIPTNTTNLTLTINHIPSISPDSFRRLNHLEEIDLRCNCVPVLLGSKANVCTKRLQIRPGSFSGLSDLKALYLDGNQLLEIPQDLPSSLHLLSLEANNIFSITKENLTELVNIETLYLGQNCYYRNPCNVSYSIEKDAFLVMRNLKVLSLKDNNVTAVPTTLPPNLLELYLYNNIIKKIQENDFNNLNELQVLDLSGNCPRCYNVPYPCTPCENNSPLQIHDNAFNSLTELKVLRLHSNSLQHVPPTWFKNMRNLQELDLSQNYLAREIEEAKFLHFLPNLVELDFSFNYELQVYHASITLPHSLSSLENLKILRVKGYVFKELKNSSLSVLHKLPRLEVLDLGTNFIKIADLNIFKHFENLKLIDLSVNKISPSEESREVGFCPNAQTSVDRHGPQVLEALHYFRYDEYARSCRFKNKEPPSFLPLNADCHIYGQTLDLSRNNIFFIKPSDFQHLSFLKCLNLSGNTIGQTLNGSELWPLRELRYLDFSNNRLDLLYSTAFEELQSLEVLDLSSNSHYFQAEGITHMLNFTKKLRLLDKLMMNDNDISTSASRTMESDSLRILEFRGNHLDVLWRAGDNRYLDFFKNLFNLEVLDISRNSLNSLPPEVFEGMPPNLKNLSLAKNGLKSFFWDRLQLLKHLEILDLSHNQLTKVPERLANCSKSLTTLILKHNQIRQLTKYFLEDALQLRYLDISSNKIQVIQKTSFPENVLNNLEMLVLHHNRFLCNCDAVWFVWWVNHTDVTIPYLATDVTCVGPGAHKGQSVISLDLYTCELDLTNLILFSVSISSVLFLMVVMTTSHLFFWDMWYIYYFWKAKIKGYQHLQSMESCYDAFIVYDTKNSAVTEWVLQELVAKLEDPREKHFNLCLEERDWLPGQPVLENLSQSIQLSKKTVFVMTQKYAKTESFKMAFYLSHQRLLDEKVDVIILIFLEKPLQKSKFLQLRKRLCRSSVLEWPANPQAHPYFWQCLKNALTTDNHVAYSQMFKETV
Briefly: Agonist activity at mouse TLR7.

Series [5] is described as follows: Antitumor activity against mouse HM1 cells xenografted in B6C3F1 mouse assessed as inhibition of lung metastasis at 10 mg/kg, iv administered biweekly starting on day 1 post tumor xenografting measured on day 35 post tumor xenografting. Type of series: functional. The following applies: in the assay text read “starting on day 11 post” for “starting on day 1 post”. The method in brief:
as §1

In series [6] the test system is Mus musculus. Briefly: Increase in IFN level in Balb/c mouse plasma at 10 mg/kg, iv measured after 6 hrs post dose by L929 cells and VSV based bioassay. In kind it is functional. The procedure, abridged:
(§2)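 Female Balb/c mice were given a single intravenous dose of test compound. Plasma interferon was sampled 6 h post dose and quantified by a bioassay using L929 cells challenged with vesicular stomatitis virus, with values reported in IU/mL.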

A short description of series [7]: Half life in Balb/c mouse at 1 mg/kg, iv. In kind it is ADME, organism-based. The arrangement: dose 1 mg/kg, route intravenous. The conditions noted are these: in vivo. The method in brief: (§3)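 Female Balb/c mice dosed intravenously at 1 mg/kg. Vdss and T1/2 calculated from this PK study.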
Series [8] in a line: Volume of distribution at steady state in Balb/c mouse at 1 mg/kg, iv. Type of series: ADME, organism-based. Further details: dose 1 mg/kg, route intravenous. The following applies: in vivo, read-out: Vdss. The method in brief: as §3
Series [9] can be described thus: Potency index, ratio of antitumor activity of 852A to test compound against mouse HM1 cells xenografted in B6C3F1 mouse. In kind it is functional.
The nature of series [10]: Antitumor activity against mouse HM1 cells xenografted in B6C3F1 mouse assessed as inhibition of lung metastasis at 1 mg/kg, iv administered biweekly starting on day 11 post tumor xenografting measured on day 35 post tumor xenografting.
The subject of series [11] is Mus musculus. Briefly: Increase in IFN level in Balb/c mouse plasma at 1 mg/kg, iv measured after 6 hrs post dose by L929 cells and VSV based bioassay. In kind it is functional. The method in brief:
as §2

Series [12] concerns the target T3, Toll-like receptor 7 (Homo sapiens) (UniProt Q9NYK1).
T3 sequence (whole entry): T1 sequence (Q9NYK1 whole entry)
Briefly: Potency index, ratio of EC50 of 852A to EC50 of test compound for human TLR7 expressed in HEK293 cells by NFkappaB SEAP reporter gene assay. Type of series: cell-based.

Series [13] is described as follows: Antitumor activity against mouse HM1 cells xenografted in B6C3F1 mouse assessed as inhibition of lung metastasis at 0.1 mg/kg, iv administered biweekly starting on day 1 post tumor xenografting measured on day 35 post tumor xenografting. The conditions noted are these: in the assay text read “starting on day 11 post” for “starting on day 1 post”. Type of series: functional. The procedure, abridged: as §1

`CCCCNc1nc(N)c2[nH]c(=O)n(Cc3ccc(OCCCCN(C)C)nc3)c2n1` came in with an EC50 at Toll-like receptor 7 [1] of 15.2 nM. Moreover, the solubility in [2] came out at 350 µg/mL (≈ 817 µM).

Regarding `CCCCNc1nc(N)c2[nH]c(=O)n(Cc3ccc(CN4CCCCC4)cc3)c2n1`, it took 7.6 nM to reach a half-maximal effect at Toll-like receptor 7 [1] (EC50). In addition, in series [2], the solubility is 19 µg/mL (≈ 46.4 µM).

With `CCCCNc1nc(N)c2[nH]c(=O)n(Cc3ccc(OCCCN(C)C)nc3)c2n1`, the concentration in solution in [2] (solubility) was 288 µg/mL (≈ 695 µM).

Consider `CCc1nc2c(N)nc3ccccc3c2n1CCCCNS(C)(=O)=O` [CPG-52852], for which the inhibition in vivo at 1 mg/kg in series [3] turned out to be 6%. For the same compound, the values for the half-maximal effective concentration (EC50) on Toll-like receptor 7 [4] and at Toll-like receptor 7 [1] were 6220 nM and 2660 nM, respectively. The inhibition in vivo at 10 mg/kg in series [5] came out at 55%. Moreover, in the series on Mus musculus [6], the Activity worked out at 19 IU/ml.

`CCCCNc1nc(N)c2[nH]c(=O)n(Cc3cccc(CN4CCCCC4)c3)c2n1` came in with an EC50 at Toll-like receptor 7 [1] of 30.1 nM.

Regarding `CCCCNc1nc(N)c2nc(O)n(Cc3ccc(OC)nc3)c2n1`, the EC50 at Toll-like receptor 7 [1] was found to be 28.1 nM. The compound also gave a solubility in series [2] of less than 1 µg/mL.

On to `CCCCNc1nc(N)c2[nH]c(=O)n(Cc3ccc(CN4CCOCC4)cc3)c2n1`, for which the EC50 at Toll-like receptor 7 [1] amounted to 58 nM. In series [2], this compound gave a solubility of 8 µg/mL (≈ 19.4 µM).

`CCCCNc1nc(N)c2nc(O)n(Cc3ccc(C)cc3)c2n1` returned an EC50 at Toll-like receptor 7 [1] of 166 nM. In series [2], this compound yielded a solubility of less than 1 µg/mL.

On Toll-like receptor 7 [1], `CCCCNc1nc(N)c2[nH]c(=O)n(Cc3ccc(N4CCC(N(C)C)CC4)nc3)c2n1` gave an EC50 of 9.4 nM. For the same compound, the solubility in [2] was 71 µg/mL (≈ 162 µM).

For `CCCCNc1nc(N)c2[nH]c(=O)n(Cc3ccc(OCCN(C)C)nc3)c2n1`, the EC50 on Toll-like receptor 7 [4] was determined as 4.6 nM; at Toll-like receptor 7 [1] it was 7.2 nM. Also, the half-life in series [7] is 1.3 h. For the same compound, the Vd in series [8] turned out to be 6.6 L/kg. This compound also registered a solubility in series [2] of 372 µg/mL (≈ 929 µM). The Ratio in series [9] is listed as greater than 100. For the same compound, the inhibition in vivo at 1 mg/kg in [10] came out at 100%. In addition, the Activity in the series on Mus musculus [11] was 840 IU/ml. Moreover, the Ratio EC50 in series [12] was determined as 370. Further, the inhibition in vivo at 0.1 mg/kg in series [13] came out at 78%.

On Toll-like receptor 7 [1], `CCCCNc1nc(N)c2[nH]c(=O)n(Cc3cccc(CN4CCN(C)CC4)c3)c2n1` showed an EC50 of 130 nM.

In turn, `CCCCNc1nc(N)c2[nH]c(=O)n(Cc3ccc(N4CCC(N(C)C)C4)nc3)c2n1` (configuration not stated) displayed an EC50 at Toll-like receptor 7 [1] of 7.4 nM. This compound returned a solubility in [2] of 53 µg/mL (≈ 125 µM).

`CCCCNc1nc(N)c2[nH]c(=O)n(Cc3ccc(OCCNC)nc3)c2n1`: it took 166 nM to reach a half-maximal effect at Toll-like receptor 7 [1] (EC50).

The compound `CCCCNc1nc(N)c2[nH]c(=O)n(Cc3ccc(CN(C)C)cc3)c2n1` showed an EC50 on Toll-like receptor 7 [1] of 9.3 nM. This compound also came in with a solubility in [2] of 98 µg/mL (≈ 265 µM).

In the case of `CCCCNc1nc(N)c2[nH]c(=O)n(Cc3ccc(OCCN4CCOCC4)nc3)c2n1`, the EC50 at Toll-like receptor 7 [1] worked out at 50.2 nM. In addition, the solubility in series [2] amounted to 34 µg/mL (≈ 76.8 µM).

`CCCCNc1nc(N)c2[nH]c(=O)n(Cc3ccc(N4CCNCC4)nc3)c2n1` showed an EC50 on Toll-like receptor 7 [1] of 48.5 nM. In series [2], this compound registered a solubility of 63 µg/mL (≈ 158 µM).

Compound `CCCCNc1nc(N)c2[nH]c(=O)n(Cc3ccc(N(C)CCCN(C)C)nc3)c2n1` showed a concentration for a half-maximal effect (EC50) at Toll-like receptor 7 [1] of 72.8 nM. Besides, the concentration in solution in series [2] (solubility) was 725 µg/mL (≈ 1700 µM).

As to `CCCCNc1nc(N)c2nc(O)n(Cc3ccc(C)nc3)c2n1`, the midpoint of the response on Toll-like receptor 7 [1], the EC50, lay at 32 nM. Besides, the solubility in [2] is less than 1 µg/mL.

As to `CCCCNc1nc(N)c2[nH]c(=O)n(Cc3ccc(N4CCN(C)CC4)nc3)c2n1`, at Toll-like receptor 7 [1], a half-maximal effect (EC50) was put at 5.4 nM. Moreover, the concentration in solution in [2] (solubility) was 7 µg/mL (≈ 17 µM).

The compound `CCCCNc1nc(N)c2[nH]c(=O)n(Cc3ccc(CN4CCN(C)CC4)cc3)c2n1` came in with an EC50 at Toll-like receptor 7 [1] of 7 nM. Also, the concentration in solution in series [2] (solubility) came to 108 µg/mL (≈ 254 µM).
